Screening results (PubChem)
Wnt bcat act: activators of Wnt/beta-catenin signaling; Wnt/beta-catenin reporter cell assay, activator, plate reader; activation, % at 9.35 µM; 300,000 tested, 1.2% active; in the data active = activation above about 30%, passing the limit was not always enough; inconclusive = no clear call, values can overlap the other calls;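 also: 0% = neutral control wells and 100% = positive control wells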
HIV Env fusion: blocks HIV Env-driven cell-cell fusion; HeLa-JRFL Env/CEM21 cell fusion, luciferase; inhibition, % at 12.3 µM; 360,000 tested, 1.1% active;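 active = mean replicate inhibition score of at least 50 and every replicate individually at or above 50; inconclusive = only one of the two criteria met; inactive = mean below 50 and not all replicates reaching 50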;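 also: 0% = plate neutral controls and 100% = maraviroc near 300 nM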
MITF act: MITF TRPM1 promoter activation in melanoma cells; AID 588334; 300,000 tested, 0.75% active; SK-MEL-5 TRPM1-promoter luciferase, 24 h; % of positive control, neutral wells = 0; activation, % at 12.5 µM;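 active = mean activation of at least 80% with every replicate also reaching 80%; inconclusive = mean reaches 80% but some replicate falls short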;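 also: 0% = neutral control wells and 100% = parthenolide positive control wells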
ERAP1 inh: inhibitors of human ERAP1 aminopeptidase; recombinant ERAP1, Leu-AMC fluorescence, 60 min; Q9NZ08; inhibition, % at 10.7 µM; 340,000 tested, 0.15% active;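 active = mean replicate inhibition of at least 30%, or all replicates individually reaching that 30% level; inactive = mean below 30% and not every replicate reaching it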;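 also: 0% = neutral control wells and 100% = L-leucinethiol positive control wells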
Target sequence (Q9NZ08 whole entry, looked up): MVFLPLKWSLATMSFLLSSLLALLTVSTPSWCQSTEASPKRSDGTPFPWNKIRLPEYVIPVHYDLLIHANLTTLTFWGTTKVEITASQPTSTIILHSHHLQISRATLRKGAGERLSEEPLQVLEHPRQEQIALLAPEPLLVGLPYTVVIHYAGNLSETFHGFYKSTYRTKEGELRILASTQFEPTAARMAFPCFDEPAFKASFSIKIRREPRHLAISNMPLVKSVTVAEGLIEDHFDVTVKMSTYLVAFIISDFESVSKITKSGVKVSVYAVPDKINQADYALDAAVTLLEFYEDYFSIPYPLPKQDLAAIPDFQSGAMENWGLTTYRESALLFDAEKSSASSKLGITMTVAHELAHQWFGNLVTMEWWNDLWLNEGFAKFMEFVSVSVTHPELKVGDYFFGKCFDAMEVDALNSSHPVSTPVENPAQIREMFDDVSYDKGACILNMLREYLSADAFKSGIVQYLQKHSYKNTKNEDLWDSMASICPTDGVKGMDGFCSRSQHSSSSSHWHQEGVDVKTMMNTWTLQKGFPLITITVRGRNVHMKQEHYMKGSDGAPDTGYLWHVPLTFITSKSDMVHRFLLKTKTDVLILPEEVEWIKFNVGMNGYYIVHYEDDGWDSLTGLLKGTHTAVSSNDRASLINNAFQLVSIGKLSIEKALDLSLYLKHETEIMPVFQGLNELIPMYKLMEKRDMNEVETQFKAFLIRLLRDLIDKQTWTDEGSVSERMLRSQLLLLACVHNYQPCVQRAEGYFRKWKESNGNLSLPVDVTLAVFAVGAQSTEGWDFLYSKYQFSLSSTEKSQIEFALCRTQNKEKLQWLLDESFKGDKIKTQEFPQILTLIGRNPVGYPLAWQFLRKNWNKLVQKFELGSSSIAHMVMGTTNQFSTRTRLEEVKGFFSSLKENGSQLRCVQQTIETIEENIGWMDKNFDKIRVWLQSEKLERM
esBAF inh: inhibitors of esBAF chromatin remodeling in mouse ES cells | Bmi1-luciferase knock-in reporter, 24 h; 100% = twice the neutral-well signal | AID 602393 | reporter increase, % at 12.5 µM | 350,000 tested, 2% active; in the data active = activation above about 40%; inconclusive = no clear call, values can overlap the other calls;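 also: 0% = median of the plate's neutral control wells and 100% = double that signal; a rise in the Bmi1 reporter signal indicates esBAF inhibition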
Cneo AK release: causes C. neoformans cell lysis | 360,000 tested, 0.2% active | lysis activity, % at 15 µM | adenylate kinase release luminescence, 4 h; normalised: neutral wells 0, clomiphene wells 100;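 active = mean lysis activity across replicates of at least 80%, whatever share of replicates individually reach that level; inactive = mean lysis activity below 80%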
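Material – log-phase Cryptococcus neoformans yeast cells · Input – 5 × 10^6 yeast cells/mL · Medium – fresh YPD growth medium · Doses – single compound concentration per well · Timing – static 4 h at 37 °C with compound, 1 h detection · Detection – adenylate kinase release luminescence · Read-out – signal increase indicating cell lysis · Control set – Clomiphene as positive lysis control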
The depositor's hits bear a star; i = inactive; ? = inconclusive; . = not tested or not shown; [ ] = remark or other dose. Shown are actives, neighbours in structure and some others; about 3.5% of the full set was active somewhere.

SMILES | Wnt bcat act | HIV Env fusion | MITF act | ERAP1 inh | esBAF inh | Cneo AK release
Fc1ccc(-n2c(-c3ccco3)nc3nc4ccccc4nc32)cc1 | . | . | 3 | . | -7 | 0
O=[N+]([O-])c1ccc(Cc2nnc(-c3ccccc3Cl)o2)cc1 | 4 | -25 | 103* | -4 | -5 | .
C[C@@H]1CN([C@H](C)CO)C(=O)c2cc(-c3ccncc3)cnc2O[C@H]1CN(C)C(=O)C1CCCCC1 | . | 1[16.7 µM] | . | -2 | 1 | -3
COc1ccccc1-n1cc2ccc([N+](=O)[O-])cc2n1 | 18 | -26 | 59 | -1 | . | .
CCN1[C@H](C(=O)OC)[C@@H](CO)[C@@H]2Cn3c(ccc(C4=CCCCC4)c3=O)[C@@H]21 | . | . | . | 1 | -2 | 0
c1ccc(Cc2cc(-c3ccccc3)on2)cc1 | . | -141 | . | . | 66* | -1
Cc1ccc(-c2noc(/C=C/c3ccccc3)n2)cc1 | . | -91 | 68 | . | 46* | -2
CC(=O)N1[C@@H]2c3ccc(-c4ccncc4)c(=O)n3C[C@@H]2[C@@H](CO)[C@@H]1C(=O)NC1Cc2ccccc2C1 | . | . | . | 1 | -3 | 0
O=C1CCCN1c1ccc(S(=O)(=O)NCCOc2ccccc2)cc1 | -8 | 30 | -15 | . | 5 | -1
C[C@@H]1CN([C@H](C)CO)C(=O)c2cc(NC(=O)Nc3ccc4c(c3)OCO4)ccc2O[C@@H](C)CCCCO[C@H]1CN(C)C(=O)Cc1ccccc1 | . | 10[16.7 µM] | . | -3 | 1 | 4
CCN(C[C@H]1N[C@@](C)(C(=O)OC)[C@H]2C(=O)N(Cc3ccccc3)C(=O)[C@@H]12)S(=O)(=O)c1ccc(C(C)(C)C)cc1 | -3 | 84* | 8 | 1 | 4 | 2
CCOC(=O)N1CCN(C(=O)c2cc(COc3cccc(C(C)=O)c3)on2)CC1 | 10 | -10 | 10 | -3 | 42* | 0
Cc1cc(C(=O)COc2ccc3ccc(=O)oc3c2)c(C)n1Cc1cccs1 | . | 8 | 18 | . | . | .
Cc1ccc(S(=O)(=O)N(C)C[C@@H]2Oc3ccc(NC(=O)Nc4ccc(F)cc4)cc3CC(=O)N([C@H](C)CO)C[C@H]2C)cc1 | . | 22[16.7 µM] | . | -1 | -2 | -3
O=C(NC1CCCC1)N[C@@H]1CC[C@H](CC(=O)N2CCOCC2)O[C@H]1CO | . | -6[16.7 µM] | . | 0 | -4 | 5
CN=Cc1cc(-c2ccccc2)sc1O | 26 | -18 | 69 | -2 | 64* | -1
O=C(NC(=S)Nc1cc(Cl)ccc1N1CCOCC1)c1ccccc1[N+](=O)[O-] | 0 | i | 6 | 1 | . | 340*
CC(C)(C)NC(=O)c1ccc2c(c1)C(=O)N(C1CCCCC1)C2=O | 0 | -9 | 45 | 1 | 43* | 10
C[C@@H]1CCCCO[C@@H](CN(C)C(=O)c2ccccc2)[C@H](C)CN([C@@H](C)CO)C(=O)c2cc(NC(=O)C3CCCCC3)ccc2O1 | . | 12[16.7 µM] | . | 0 | 9 | 0
CCCNC(=O)C[C@H]1C[C@H]2c3cc(NC(=O)c4cccnc4)ccc3O[C@H]2[C@H](CO)O1 | . | 28[16.7 µM] | . | . | 2 | -1
C[C@H](CO)N1C[C@H](C)[C@H](CN(C)S(=O)(=O)c2ccccc2)Oc2ccc(NS(=O)(=O)c3ccc(F)cc3)cc2CC1=O | . | 58*[16.7 µM] | . | -1 | -4 | -3
C[C@@H]1CN([C@@H](C)CO)C(=O)c2cc(NC(=O)C3CCCCC3)ccc2O[C@@H](C)CCCCO[C@H]1CN(C)C(=O)Cc1ccccc1 | . | 10[16.7 µM] | . | 2 | 9 | -1
COCC(=O)Nc1ccc2c(c1)C(=O)N(C)[C@H]1CC[C@H](CC(=O)NCc3ccc(OC)cc3)O[C@H]1CO2 | . | -10[16.7 µM] | . | . | 3 | -3
CN(C(=O)c1ccc(NC(=O)Cc2ccc(NC(=O)C3CCCN(C(=O)CCc4ccccc4)C3)cc2)cc1)C1CC1 (centres undefined) | -9 | 56* | -18 | 1 | 8 | 0
COc1cccc(-c2ccc([C@H]3[C@@H](C#N)N(C(=O)Cc4ccccc4)[C@@H]3CO)cc2)c1 | . | 15[16.7 µM] | . | -1 | 2 | 2
SMILES | Wnt bcat act | HIV Env fusion | MITF act | ERAP1 inh | esBAF inh | Cneo AK release
Cc1noc(C)c1NC(=O)NCC[C@H]1CC[C@@H](NC(=O)Cc2cccnc2)[C@H](CO)O1 | . | 3[16.7 µM] | . | 0 | 0 | 4
Cc1ccccc1-n1c(-c2ccc(=O)[nH]n2)n[nH]c1=S | 0 | 0 | -4 | 7 | -2 | 2
CCn1ccnc1CN(C)C(=O)c1cc(COc2ccccc2SC)on1 | 23 | 0 | ? | -1 | 59* | 0
Cc1noc(C)c1NC(=O)Nc1ccc2c(c1)C(=O)N(C)[C@@H]1CC[C@H](CC(=O)NCc3ccc(Cl)cc3)O[C@H]1CO2 | . | -2[16.7 µM] | . | -2 | 0 | 1
Cc1ccc(NC(=O)Nc2ccc(Cl)c(Cl)c2)nc1 | 19 | -48 | . | -4 | 60* | 1
COC(=O)c1ccc2c(=O)[nH]c(CSc3nc(C)cs3)nc2c1 | 35* | -15 | 31 | -5 | 23 | 1
S=C(c1ccc(-c2cccc(Cl)c2)o1)N1CCCCC1 | 40* | -103 | 93* | -3 | . | .
CO[C@H]1CN(C)C(=O)c2cc(NC(=O)Nc3cc(Cl)cc(Cl)c3)ccc2OC[C@H](C)NC[C@H]1C | . | . | . | . | 0 | .
C[C@H](CO)N1C[C@H](C)[C@H](CN(C)Cc2cccnc2)Oc2ncc(C3=CCCCC3)cc2C1=O | . | -3[16.7 µM] | . | -1 | 2 | 0
O=C(/C=C/Nc1ccc(Br)cn1)c1cccc(OC(F)F)c1 | 15 | . | 93* | 0 | 68* | 0
O=C(Cn1cc(SCc2cccc(Cl)c2)c2ccccc21)N1CCOCC1 | . | -19 | 17 | . | 62* | 0
CCCCN(Cc1ccccc1)c1ncnc2nc[nH]c12 | . | . | . | . | 67* | -1
COc1ccc2c3c(n(C)c2c1)[C@H](CO)N(C(=O)CN(C)C)CC31CCN(Cc2nccs2)CC1 | . | . | . | 11 | . | .
O=C(C1CCOCC1)N1CC[C@@H]2[C@H]1c1cc(Br)ccc1N[C@@H]2CO | . | . | . | -4 | 2 | 87*
O=C(COC(=O)c1ccccc1-n1cnnn1)c1ccc(F)c(F)c1 | 5 | . | -4 | 1 | 56* | -3
O=C(O)C1CCCCC1C(=O)NCc1ccccc1 (centres undefined) | . | -30 | . | . | -2 | 4
CC1CCN(C(=O)CNC(=O)c2ccc(Br)o2)CC1 | 38* | -21 | 71 | -2 | 27 | -1
COC(=O)c1ccc(-c2ccc(OC)c([C@H]3[C@H]4C=CC[C@@H](C)[C@@H]4C(=O)N3Cc3ccccc3)c2)cc1 | 2 | 64* | 26 | -5 | 79* | -1
CCOC(=O)OC[C@@H]1[C@@H]2NC(=O)N(C)[C@@]1(COCc1ccc(OC)cc1)Oc1ccccc12 | . | -3[16.7 µM] | . | -1 | . | 4
O=C(CC1CCCC1)Nc1ccc(Br)cc1 | 18 | -24 | ? | 2 | 67* | -2
COc1cc2c(cc1OC)CN(C(=O)[C@H]1[C@@H]3C(=O)O[C@@H](c4ccccc4)[C@@H](c4ccccc4)N3[C@@H](c3ccccc3OCCO)[C@]13C(=O)Nc1ccccc13)CC2 | . | -97[16.7 µM] | . | 1 | . | 58
COc1ccc(CNC(=O)Cc2nn(C)c(=O)c3ccccc23)cc1 | . | . | -6 | . | . | .
O=C(Nc1nc2c(Cl)cccc2s1)c1ccc(Br)o1 | . | -58 | 1 | . | 39 | 2
COc1ccccc1NC(=O)C(C)NC(c1ccccc1)c1ccccc1 (centres undefined) | -1 | 59* | -7 | -2 | 4 | -1
CCCC(=O)Nc1ccc(Oc2ccc(NC(=O)CCC)cc2)cc1 | -5 | -10 | -2 | . | -3 | 6
Cc1ccc(NC(=O)c2c(Cl)n(C)c3ccccc23)cc1 | . | . | 4 | . | 67* | .
